SIAE primary = inhibitors of human sialic acid acetylesterase SIAE; Q9HAT2; SIAE FP-Rh probe binding, fluorescence polarization; inhibition, % at 9.66 µM; 0.69% of 370,000 active;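 active means inhibition above a cutoff: mean of compounds within the control limits plus 3 SD of those, cut at about 17% in these data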;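 further: 0% = plate median of compound wells and 100% = probe without SIAE protein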
Target sequence (Q9HAT2 whole entry, looked up): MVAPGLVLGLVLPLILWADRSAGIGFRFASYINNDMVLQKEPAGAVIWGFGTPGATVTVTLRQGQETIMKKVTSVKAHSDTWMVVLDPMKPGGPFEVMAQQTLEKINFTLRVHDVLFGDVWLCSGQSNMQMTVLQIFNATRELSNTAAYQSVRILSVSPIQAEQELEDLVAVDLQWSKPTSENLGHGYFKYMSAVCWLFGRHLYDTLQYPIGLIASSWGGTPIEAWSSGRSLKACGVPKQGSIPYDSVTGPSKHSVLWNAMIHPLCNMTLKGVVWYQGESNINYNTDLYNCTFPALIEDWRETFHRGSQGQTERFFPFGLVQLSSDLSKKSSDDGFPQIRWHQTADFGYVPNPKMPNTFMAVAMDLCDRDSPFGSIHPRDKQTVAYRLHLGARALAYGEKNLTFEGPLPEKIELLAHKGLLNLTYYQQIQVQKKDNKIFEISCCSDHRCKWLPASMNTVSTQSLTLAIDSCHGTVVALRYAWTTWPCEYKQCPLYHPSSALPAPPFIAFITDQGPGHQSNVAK
PAD4 FP inh = inhibitors of human PAD4; recombinant PAD4, RCA probe fluorescence polarization; Q9UM07; inhibition, % at 6.36 µM; 0.41% of 330,000 active;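 active means percent inhibition above a cutoff equal to the mean of all tested compounds plus 3 SD, cut at about 15% in these data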;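 further: 0% = PAD4 with RCA probe and DMSO and 100% = probe without PAD4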
TCR-CD3 inh = blocks the human TCR-CD3 interaction; TAMRA-labeled TCR probe fluorescence, biochemical; inhibition, % at 9.4 µM; 0.37% of 360,000 active; AID 651800; in the data active means inhibition above about 19%;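 further: recombinant mutant TCR 2C K166C tagged with TAMRA read by polarization; 0% = receptor in buffer alone and 100% = receptor with positive control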
HTRA1 inhibitor = blocks human HTRA1 serine peptidase. inhibition, % at 5.96 µM. recombinant HTRA1, FP-rhodamine activity-based probe, fluorescence polarization. 0.5% of 340,000 active. Q92743; in the data active means inhibition above about 36%;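 further: 0% = enzyme with DMSO and 100% = wells lacking enzyme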
ABHD4 inh = inhibits mouse alpha/beta hydrolase domain 4 | Q8VD66 | purified mABHD4, FP-Rh probe fluorescence polarization | inhibition, % at 8.92 µM | 0.54% of 370,000 active | AID 720543;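 active means inhibition exceeding the mean over every tested compound plus 3 SD, cut at about 30% in these data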;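 further: 0% = plate median of compound wells and 100% = S159A mutant with DMSO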
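Assay system: mouse ABHD4 enzyme, wild type / Also added: fluorescent activity-based probe FP-Rh / Doses: single nominal dose of 8.92 µM, 0.89% DMSO final / Timing: 45 min compound pre-incubation plus 60 min probe step, 25 °C / Signal: FP readout, ex 525 nm / em 598 nm / Control set: S159A mutant/DMSO as 100%, compound-well median as 0%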
TDP2 absorb = blocks human TDP2 phosphodiesterase activity. AID 720702. O95551. recombinant TDP2, T5PNP hydrolysis, p-nitrophenol absorbance 415 nm. 0.34% of 370,000 active. inhibition, % at 12.8 µM;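 active means inhibition above the mean of all tested compounds plus 3 SD, set per campaign, cut at about 25% in these data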;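 further: 0% = DMSO with enzyme and 100% = buffer with substrate but no TDP2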
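Assay system: Recombinant human TDP2 | Quantity: 120 nM TDP2 per well | Incubation: 2 h at 37 °C | Signal: Epi absorbance | Evaluation: Percent inhibition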
TDP2 inh conf = human TDP2 inhibition, confirmation | shares compounds with TDP2 absorb | recombinant human TDP2, absorbance read-out | inhibition, % at 12.8 µM | 22% of 1,100 active | AID 743263; in the data active means inhibition above about 25%;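 further: 0% = vehicle with enzyme and 100% = no enzyme buffer only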
Numbers without * were called inactive; / = no result shown. Most compounds without a hit are left out; they make up all but 2% or so of the library.

SMILES	SIAE primary	PAD4 FP inh	TCR-CD3 inh	HTRA1 inhibitor	ABHD4 inh	TDP2 absorb	TDP2 inh conf
CC1(C)O[C@@H]2[C@H](O1)[C@@H](CO)O[C@H]2n1cnc2c(=O)[nH]cnc21	6.6	-4.5	-2.1	4.7	1.4	-0.8	/
C=CCN(CC=C)C(=O)CN1C(=O)NC(c2ccccc2)(c2ccccc2)C1=O	5.7	-1.8	-8.6	-2.8	-3.9	-1.7	/
O=C1CSC(=Nc2ccc(Cl)cc2)N1Cc1cccnc1	-3.8	0.7	-7.0	-2.6	3.3	2.1	/
COc1ccc(/C=C/C(=O)O)cc1S(=O)(=O)N1CCc2ccccc21	-2.7	/	-5.7	-4.1	3.4	5.8	/
COc1cc(-c2[nH]nc3c2C(c2ccoc2)C(C#N)=C(N)O3)cc(OC)c1OC (centres undefined)	-1.0	11.2	1.7	3.8	4.1	22.9	/
O=C(NCc1ccncc1)[C@@H]1CCCN1C(=O)[C@@H]1CCCN1C(=O)c1c(F)cccc1F	-1.9	/	-5.2	/	-7.0	-7.8	/
O=C(CN1CCCCC1)Nc1c2c(nc3ccccc13)N(c1ccccc1)CC2	-4.2	1.3	-1.0	0.2	19.4	44.8*	8.8
O=C1c2ccccc2C(c2nnnn2-c2ccc3c(c2)OCCO3)N1Cc1cccc(F)c1 (centres undefined)	8.9	/	2.5	/	3.7	11.2	/
COc1cc(OC)cc(-c2nnc(SCc3ccc(C(=O)O)cc3)o2)c1	-7.9	-1.8	-6.1	0.5	-17.6	13.8	/
Cc1[nH][nH]c(=O)c1C(c1ccc(-c2ccc(C(=O)O)cc2)o1)c1c(C)[nH][nH]c1=O	12.0	/	-0.1	4.7	3.0	59.7*	31.8*
CCc1ccc(S(=O)(=O)Nc2ccc(O)c3ccccc23)cc1	-4.4	12.3	-10.9	1.9	28.9	53.6*	8.0
COc1ccccc1C=NN=C(NN=Cc1ccccc1OC)NN=Cc1ccccc1OC	6.8	/	-6.6	15.2	19.4	59.3*	-5.0
COc1cc(N)c2ncccc2c1OC	6.9	/	-2.4	5.7	14.8	46.5*	10.0
O=S(=O)(Nc1ccc(O)c2ccccc12)c1ccc(F)cc1	2.4	3.2	0.7	3.1	25.2	46.6*	19.3
CCN(CC)CC(=O)n1c2c(c3ccccc31)CCCC2	7.3	0.7	-4.2	-3.1	-3.3	7.1	/
COC(=O)C[C@@H]1CC[C@H](NC(=O)Cc2ccccn2)[C@@H](CO)O1	-2.9	/	3.1	/	2.0	27.5*	-0.8
O=C(O)c1ccc(NS(=O)(=O)c2cc(Cl)ccc2Cl)cc1O	-1.2	-1.6	8.1	-1.1	0.0	28.6*	9.4
Cc1nn(-c2ccccc2)c2c1C(c1c(C)[nH]c(C#N)c1C)C(C#N)=C(N)O2 (centres undefined)	7.7	4.1	-2.2	13.2	9.3	35.3*	-1.7
CC(CN1c2ccccc2Sc2ccccc21)N(C)C (centres undefined)	5.8	-1.3	5.2	7.7	3.9	3.0	/
C[C@H](CO)N1C[C@H](C)[C@@H](CN(C)C(=O)Nc2ccc(C(C)(C)C)cc2)OCc2cn(nn2)CCCC1=O	-5.5	/	-1.1	/	13.4	-8.3	/
O=C1c2ccccc2C(=O)N1CC(O)COc1cccc2ccccc12 (centres undefined)	-11.7	/	0.8	/	-7.9	-0.8	/
CCOc1ccc(-c2[nH]nc3c2C(c2ccc4c(c2)OCO4)C(C#N)=C(N)O3)cc1OC (centres undefined)	-1.3	-0.5	0.0	-2.6	2.7	27.2*	4.9
COc1ccc(CCNC(=O)C(NS(=O)(=O)c2ccc3c(c2)CCN3C(C)=O)C(C)C)cc1OC (centres undefined)	/	-3.9	/	/	/	/	/
Cc1cnc(C2OCCO2)c2cccc(N)c12	-12.5	/	2.8	6.3	27.4	30.2*	43.8*
CCOC(=O)c1cnc(SC)nc1N1CCCC1	-5.1	-2.1	1.0	-15.3	4.2	28.5*	-6.3
SMILES	SIAE primary	PAD4 FP inh	TCR-CD3 inh	HTRA1 inhibitor	ABHD4 inh	TDP2 absorb	TDP2 inh conf
COc1cc(OC)cc(C(=O)N2CCC3(CC2)NCCc2[nH]cnc23)c1	0.4	-1.6	-3.5	-4.2	0.0	7.8	/
O=C(CCN1C(=O)/C(=C/c2ccco2)SC1=S)Nc1ccc(O)cc1C(=O)O	-1.6	/	-3.8	8.5	20.1	26.9*	-4.3
O=C1NC[C@@H](CCCCN2C[C@H](Cc3ccccc3)N(CCc3ccccc3)C(=O)C2=O)N(CCc2ccccc2)C1=O	0.3	/	4.6	/	-1.5	-9.9	/
CC1(C)CC(c2nc(-c3ccc([N+](=O)[O-])cc3)cs2)CCO1 (centres undefined)	7.2	0.7	-4.2	0.1	-1.5	-2.8	/
Cc1ccc(CN2CCN(C3CSCCSC3)CC2CCO)cc1 (centres undefined)	-1.9	4.5	0.9	0.4	3.2	2.9	/
O=C(Nc1cc2c3c(c1)CC(=O)N3CCC2)c1ccccc1Br	2.7	-3.3	-0.7	3.7	1.8	-1.6	/
Cc1ccc(N=Nc2cc(C)ccc2O)c(C)c1	3.7	/	4.8	1.8	-3.1	-9.3	/
CC[C@@H]1/C(=C/c2ccccc2)N2C(=O)C[C@@H](c3ccccc3)N=C2N1Cc1ccc(OC)cc1OC	-0.9	/	/	/	0.5	3.1	/
CC(=O)N(C1=C(N)C(=O)c2ccccc2C1=O)c1ccccc1	1.3	1.4	-7.0	-1.3	-4.3	29.4*	20.2
COc1ccc(C)cc1NC(=O)CCNC(=O)c1ccco1	3.8	5.7	-1.0	-2.3	0.1	26.0*	7.7
COc1cc(Br)c(C2C(C#N)=C(N)Oc3n[nH]c(-c4cccnc4)c32)cc1OC (centres undefined)	0.0	-7.8	-2.6	7.5	6.3	43.4*	16.5
COc1ccc(OC)c(S(=O)(=O)Nc2ccc(O)c3ccccc23)c1	-1.2	-1.6	-4.4	0.3	12.1	41.0*	7.6
COc1ccc(S(=O)(=O)N[C@H]2CC[C@H](CCNC(=O)c3ccccc3F)O[C@@H]2CO)cc1	-1.3	/	6.4	/	-5.6	-6.6	/
COc1cc(-c2[nH]nc3c2C(c2ccco2)C(C#N)=C(N)O3)cc(OC)c1OC (centres undefined)	0.2	-3.4	-6.3	-3.0	-3.6	42.5*	8.8
Cc1ccc(S(=O)(=O)c2c[nH]c3cc4c(cc3c2=O)OCO4)cc1	1.6	-1.4	4.1	/	6.0	26.1*	-7.9
Cc1cc(C)c(C#N)c(SCC(=O)N(CCC#N)c2ccc3c(c2)OCCO3)n1	2.2	/	8.9	2.1	-1.3	24.8*	1.0
CCOc1ccc2nc(/N=C/c3c(C)[nH]n(-c4ccccc4)c3=O)sc2c1	-3.7	-6.2	-2.3	-3.5	4.5	34.7*	10.2
Cc1ccccc1OCC(O)CN1CCN(CC(O)COc2ccccc2C)C(C)C1 (centres undefined)	-2.5	1.2	-4.2	5.7	27.6	26.2*	4.8
